Compound activity as filed in PubChem.
In the library only some 2.9% were active in any assay of this set; here they are far more common.
RBBP9 inh: human RBBP9 hydrolase inhibition; O75884; recombinant RBBP9, FP-Rh probe fluorescence polarization; inhibition, % at 7.94 µM; 0.2% of 220,000 active; AID 1515;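 active means inhibition above the campaign mean of all tested compounds plus 3 SD, cut at about 14% in these data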
Target sequence (O75884 whole entry, looked up): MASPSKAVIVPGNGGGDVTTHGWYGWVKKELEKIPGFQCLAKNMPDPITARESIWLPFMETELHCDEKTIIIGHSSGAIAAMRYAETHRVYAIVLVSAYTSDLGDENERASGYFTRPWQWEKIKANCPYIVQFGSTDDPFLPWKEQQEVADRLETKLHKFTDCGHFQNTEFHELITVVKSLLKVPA
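System: RBBP9 protein / Quantity: 2.5 µM RBBP9 dispensing solution, before mixing / Also added: Serine-hydrolase probe FP-Rh, 375 nM pre-mixing / Dosing: 7.94 µM single dose, 0.794% DMSO / Timing: enzyme-compound preincubation 30 min, then probe labeling 45 min, 25 °C / Signal: FP readout at 525/598 nm / Controls: DMSO-treated enzyme wells and wells lacking RBBP9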
M18AAP inhibitor: blocks P. falciparum M18 aspartyl aminopeptidase; recombinant PfM18AAP, H-Glu-NHMec fluorogenic cleavage; inhibition, % at 7.35 µM; 1.2% of 290,000 active; AID 1822;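 active means inhibition above the campaign mean inhibition over all tested compounds plus 3 SD, cut at about 28% in these data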
Hck-Nef inh: blocks Nef-activated human Hck kinase; P08631; Recombinant Hck-YEEI plus Nef, Z-Lyte FRET kinase assay; inhibition, % at 20 µM; 0.68% of 220,000 active; AID 463187;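 active means Hck-Nef kinase inhibition above about 50%, limit read from the data; inactive means inhibition below that limit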
Target sequence (P08631 whole entry, looked up): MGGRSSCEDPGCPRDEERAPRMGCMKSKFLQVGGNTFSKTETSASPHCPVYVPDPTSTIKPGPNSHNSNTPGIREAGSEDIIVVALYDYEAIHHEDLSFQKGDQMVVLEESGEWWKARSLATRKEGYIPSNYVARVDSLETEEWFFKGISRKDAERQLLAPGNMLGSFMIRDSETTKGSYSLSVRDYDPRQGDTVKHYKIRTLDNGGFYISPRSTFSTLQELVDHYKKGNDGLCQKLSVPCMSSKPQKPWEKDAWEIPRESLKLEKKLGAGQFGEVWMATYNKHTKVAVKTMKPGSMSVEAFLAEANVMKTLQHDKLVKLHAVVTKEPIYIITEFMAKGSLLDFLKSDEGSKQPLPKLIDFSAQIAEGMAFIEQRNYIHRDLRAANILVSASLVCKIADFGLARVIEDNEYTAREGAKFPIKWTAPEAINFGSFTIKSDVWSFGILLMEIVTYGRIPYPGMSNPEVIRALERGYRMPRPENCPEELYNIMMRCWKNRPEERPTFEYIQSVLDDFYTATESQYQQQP
Runt-CBFb FRET: blocks binding of human RUNX1 Runt domain to CBFb | Q01196+Q13951 | Cerulean-Runt/Venus-CBFb FRET ratio 530/480, 1 h | inhibition, % at 20 µM | 0.46% of 220,000 active | AID 1496;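 active means inhibition over about 50% at 20 µM in the single-dose screen, limit read from the data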
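Buffer or medium: Tris pH 7.5 buffer with BSA. Assay system: Cerulean-labeled Runt domain protein. Amount: each fluorescent fusion protein 100 nM. Read-out basis: loss of energy transfer signal. Incubation: 1 h compound exposure, room temperature. Probe or stimulus: Venus-CBFb binding partner, 100 nM. Detection: FRET, excitation 422 nm, emission at 530 and 480 nm.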
RanGTP-Imp inh: inhibitors of RanGTP-importin-beta interaction, primary screen, biochemical, FRET, CFP-Ran, YFP-importin-beta, homogeneous; cell-free CFP-Ran/YFP-importin-beta FRET ratio; inhibition, % (concentration not given with the values); 1.1% of 300,000 active; AID 2216;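 active means more than half of the replicate wells show a fall in the fluorescence ratio signal beyond about 16%, limit read from the data, passing the limit was not always enough; inconclusive means exactly half of the replicate wells pass the set limit; inactive means fewer than half of replicates pass the limit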
Runt-SMMHC FRET: inhibitors of human RUNX1 Runt domain binding to CBFb-SMMHC. Q01196+Q13951. Cerulean-Runt/Venus-CBFb-SMMHC FRET ratio 530/480, 1 h. inhibition, % at 20 µM. 0.74% of 220,000 active;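 active means mean inhibition across duplicate retests at 20 µM reaching about 50%, limit read from the data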;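 further: inhibitors lower the FRET ratio by blocking Runt binding to CBFb-SMMHC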
YIC counter: counter-screen YIC FRET for RanGTP-importin-beta inhibitors; shares compounds with RanGTP-Imp inh; Purified YIC probe, intramolecular FRET ratio YFP/CFP; IC50, µM; 40% of 1,000 active;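 active means fitted half-maximal inhibitory concentration no more than tenfold above the top dose tested; inconclusive means flat fit with 30 to 70% activity, or poor fit; inactive means half-maximal concentration beyond tenfold above the top dose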
Numbers stand for hits.

Screening COc1ccc2nc(NC(=O)C3COc4ccccc4O3)sc2c1 (stereo unspecified) returned RBBP9 inh inactive, M18AAP inhibitor inactive, Hck-Nef inh inactive, Runt-CBFb FRET inactive, RanGTP-Imp inh inactive and Runt-SMMHC FRET inactive.
COc1ccc(CNC(=O)CCS(=O)(=O)c2ccc3c(c2)CC(C)N3C(=O)C2CC2)cc1 (stereo unspecified) was read as M18AAP inhibitor inactive and RanGTP-Imp inh inactive.
For COc1cc(S(=O)(=O)NCCCN2CCOCC2)ccc1Cl the results were RBBP9 inh inactive, M18AAP inhibitor inactive, Hck-Nef inh inactive, Runt-CBFb FRET inactive, RanGTP-Imp inh 17, Runt-SMMHC FRET inactive and YIC counter inactive.
O=C(Nc1cccc(-c2nc3ccccc3s2)c1)c1cccs1 was read as RBBP9 inh inactive, M18AAP inhibitor inactive, Hck-Nef inh inactive, Runt-CBFb FRET inactive, RanGTP-Imp inh 25, Runt-SMMHC FRET inactive and YIC counter inactive.
Screening Cc1ccc2nc(-c3cccc(S(=O)(=O)N(C)C)c3)cn2c1 returned RBBP9 inh inactive, M18AAP inhibitor inactive, Hck-Nef inh inactive, Runt-CBFb FRET inactive, RanGTP-Imp inh inactive and Runt-SMMHC FRET inactive.
Screening CC(=O)N(c1ccc(Cl)cc1)c1c[nH]c2ccccc12 returned RBBP9 inh inactive, M18AAP inhibitor inactive, Hck-Nef inh inactive, Runt-CBFb FRET inactive, RanGTP-Imp inh 26, Runt-SMMHC FRET inactive and YIC counter inactive.
`COC(=O)CCC(=O)OC1(C)C(=O)C=C2C=C(C3CC3)N(Cc3ccc(OC)cc3)C=C2C1=O` (stereo unspecified) gave Hck-Nef inh inactive, Runt-CBFb FRET inactive, RanGTP-Imp inh 20, Runt-SMMHC FRET inactive and YIC counter 20.
`O=C(COc1ccccc1F)NC12CC3CC(CC(C3)C1)C2` gave RBBP9 inh inactive, M18AAP inhibitor inactive, Hck-Nef inh inactive, Runt-CBFb FRET inactive, RanGTP-Imp inh inactive and Runt-SMMHC FRET inactive.
N#C/C(=C/c1ccc(N2CCOCC2)o1)C(=O)Nc1ccccc1 was read as RBBP9 inh inactive, M18AAP inhibitor inactive, Hck-Nef inh inactive, Runt-CBFb FRET inactive, RanGTP-Imp inh 31, Runt-SMMHC FRET inactive and YIC counter 15.
CO/N=C\c1cc(C(=O)c2ccc(Cl)cc2Cl)cn1C was read as RBBP9 inh inactive, M18AAP inhibitor inactive, Hck-Nef inh inactive, Runt-CBFb FRET inactive, RanGTP-Imp inh 31.6, Runt-SMMHC FRET inactive and YIC counter inactive.
`CC(=O)Nc1cc(C(=O)N(C)Cc2ccco2)ccc1Sc1ccc(Cl)cc1` gave RBBP9 inh inactive, M18AAP inhibitor inactive, Hck-Nef inh inactive, Runt-CBFb FRET inactive, RanGTP-Imp inh 18, Runt-SMMHC FRET inactive and YIC counter inactive.
`COCC(=O)Nc1nnc(COc2ccc(Cl)cc2)s1` gave RBBP9 inh inactive, M18AAP inhibitor inactive, Hck-Nef inh inactive, Runt-CBFb FRET inactive, RanGTP-Imp inh 26, Runt-SMMHC FRET inactive and YIC counter inactive.
Screening N#Cc1c(N)nc2c(c1-c1ccc(Br)s1)CCCC2 returned RBBP9 inh inactive, M18AAP inhibitor inactive, Hck-Nef inh inactive, Runt-CBFb FRET inactive, RanGTP-Imp inh inactive and Runt-SMMHC FRET inactive.
For Cc1ccc(OCc2nnc(SCC(=O)CC(=O)Nc3ccccc3)o2)cc1 the results were RBBP9 inh inactive, M18AAP inhibitor inactive, Hck-Nef inh inactive, Runt-CBFb FRET inactive, RanGTP-Imp inh 26.6, Runt-SMMHC FRET inactive and YIC counter inactive.
Screening C=C(C)C(=O)Nc1cccc(C2=NOC3(C2)C[C@@H](C(N)=O)N(C(=O)/C=C/C=C/C)C3)c1 (stereo partly specified) returned Hck-Nef inh inactive, Runt-CBFb FRET inactive, RanGTP-Imp inh inactive and Runt-SMMHC FRET inactive.
COP1(=O)C=C[C@H](N(Cc2ccccc2)S(=O)(=O)c2ccccc2[N+](=O)[O-])[C@@H](C)O1 (stereo partly specified) was read as Hck-Nef inh inactive, Runt-CBFb FRET inactive, RanGTP-Imp inh inactive and Runt-SMMHC FRET inactive.
Cc1nn(-c2ccc(Cl)cc2)c(=O)c2ccccc12 was read as RBBP9 inh inactive, M18AAP inhibitor inactive, Hck-Nef inh inactive, Runt-CBFb FRET inactive, RanGTP-Imp inh inactive and Runt-SMMHC FRET inactive.
COc1cccc(C(=O)N2CCN(C(=O)c3cccc4ccccc34)CC2)c1OC was read as RBBP9 inh inactive, M18AAP inhibitor inactive, Hck-Nef inh inactive, Runt-CBFb FRET inactive, RanGTP-Imp inh inactive and Runt-SMMHC FRET inactive.
`CCCn1c(O)c(C=Nc2ccccc2)sc1=S` gave RBBP9 inh inactive, M18AAP inhibitor inactive, Hck-Nef inh inactive, Runt-CBFb FRET inactive, RanGTP-Imp inh 27, Runt-SMMHC FRET inactive and YIC counter 12.
Screening Cc1nc2ccc(NC(=O)N3CCCCC3)cc2nc1C returned RBBP9 inh inactive, M18AAP inhibitor inactive, Hck-Nef inh inactive, Runt-CBFb FRET inactive, RanGTP-Imp inh inactive and Runt-SMMHC FRET inactive.
Oc1c(Br)cc(Br)cc1CNc1ccccn1 was read as RBBP9 inh inactive, M18AAP inhibitor inactive, Hck-Nef inh inactive, Runt-CBFb FRET inactive, RanGTP-Imp inh inactive and Runt-SMMHC FRET inactive.
Screening CCOC(=O)c1c(S(=O)(=O)N2CCCC(C(=O)Nc3ccc(C)cn3)C2)c(C)n(C)c1C (stereo unspecified) returned M18AAP inhibitor inactive and RanGTP-Imp inh inactive.
For COc1ccc(Cl)cc1NC(=O)C1CC(c2ccccc2O)=NO1 (stereo unspecified) the results were M18AAP inhibitor inactive and RanGTP-Imp inh inactive.
`Cc1sc(NC(=O)c2oc3ccccc3c2C)c(C#N)c1C` gave RBBP9 inh inactive, M18AAP inhibitor inactive, Hck-Nef inh inactive, Runt-CBFb FRET inactive, RanGTP-Imp inh 25, Runt-SMMHC FRET inactive and YIC counter inactive.
`COC(=O)c1c(NC(=O)C2CCCCC2)sc2c1CC(C)(C)NC2(C)C` gave M18AAP inhibitor inactive and RanGTP-Imp inh inactive.
Screening C=CCOC(=O)C1=C(C)NC(=O)NC1c1cc(Cl)cc(Cl)c1OC (stereo unspecified) returned M18AAP inhibitor inactive and RanGTP-Imp inh inactive.
`COC(=O)/C(C#N)=C/c1c(Oc2cc(C)cc(C)c2)nc2c(C)cccn2c1=O` gave RBBP9 inh inactive, M18AAP inhibitor inactive, Hck-Nef inh inactive, Runt-CBFb FRET inactive, RanGTP-Imp inh inactive and Runt-SMMHC FRET inactive.
Screening Cc1cccn2c(=O)c(/C=C(\C#N)C(=O)NC3CCS(=O)(=O)C3)c(Oc3ccc(F)cc3)nc12 (stereo unspecified) returned M18AAP inhibitor inactive, RanGTP-Imp inh 37 and YIC counter 18.
`CC(C(=O)N(C)C1CCS(=O)(=O)C1)N1C(=O)/C(=C/c2ccc(F)cc2)SC1=S` (stereo unspecified) gave M18AAP inhibitor inactive and RanGTP-Imp inh inactive.
For O=c1cc(N2CCc3ccccc3C2)[nH]c(=O)n1C1CCCCC1 the results were RBBP9 inh inactive, M18AAP inhibitor inactive, Hck-Nef inh inactive, Runt-CBFb FRET inactive, RanGTP-Imp inh 54, Runt-SMMHC FRET inactive and YIC counter inactive.
Screening O=C(COc1ccc(Cl)cc1)Nc1ccc(C(=O)O)cc1NC(=O)COc1ccc(Cl)cc1 returned M18AAP inhibitor inactive.
COc1cc(NC(=O)Cn2ncc(Cl)c(Cl)c2=O)c(C)cc1[N+](=O)[O-] was read as RBBP9 inh inactive, M18AAP inhibitor inactive, Hck-Nef inh inactive, Runt-CBFb FRET inactive, RanGTP-Imp inh 27, Runt-SMMHC FRET inactive and YIC counter inactive.
